Nine molecules from ChEMBL document CHEMBL4680284, “Doxorubicin and Aclarubicin: Shuffling Anthracycline Glycans for Improved Anticancer Agents” (J Med Chem, 2020) can be followed below.

Calls of active or inactive are those of the source. The rule behind the calls is not given here.

Usually IC50 stands for the concentration that inhibits the measured activity by half.

The test system of data set [1] is DNA. In words: Induction of DNA damage in human K562 cells assessed as induction of DNA break formation by measuring H2AX phosphorylation at 10 uM incubated for 2 hrs by Western blot analysis. In kind it is cell-based. A digest of the protocol:
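K562 cells were given 10 μM drug for 2 h, then washed extensively. They were lysed in SDS sample buffer (2% SDS, 60 mM Tris–HCl pH 6.8) and run on SDS-PAGE. Blots were probed for γH2AX (1:1000), with β-actin (1:10000) as the loading control. The γH2AX signal was quantified relative to actin.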
A general note: In western blotting, separated proteins are transferred to a membrane and probed.

The test system of data set [2] is DNA. The experiment in a line: Induction of DNA damage in human K562 cells assessed as induction of DNA break formation by measuring H2AX phosphorylation at 10 uM incubated for 2 hrs by constant-field gel […] method. In kind it is cell-based. In a few lines:
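K562 cells were exposed to 10 μM drug for 2 h and washed extensively. DNA double-strand breaks were then resolved by constant-field gel electrophoresis and the images quantified. Results are mean ± SD of three independent experiments.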

Data set [3] relates to MEL-JUSO. The experiment in a line: Induction of histone eviction in human MEL-JUSO cells assessed as release of photoactivated green fluorescent protein-labeled histone H2A at 10 uM incubated for 2 hrs by time-lapse confocal microscopy. In kind it is functional, cell-based. In a few lines: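 MelJuSo cells stably expressing PAGFP-H2A were kept in IMDM with 8% FCS and G-418. Nuclear regions were photoactivated and 10 μM drug was added. Time-lapse confocal imaging (63× lens, climate chamber) followed the loss of fluorescence from the activated regions. Values are mean ± SD of 10–20 cells from at least three independent experiments.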

The next data set concerns K562. In words: Cytotoxicity in human K562 cells assessed as reduction in cell viability incubated for 2 hrs by Cell-titer-blue assay. In kind it is functional, cell-based. As to conditions: K562, 2 h. In a few lines: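 The drugs were then removed and the cells grown a further 72 h before a CellTiter-Blue viability read. Survival was normalized to the untreated control and background-corrected, with mean ± SD from three experiments. Culture was at 37 °C in 5% CO2. Media with 8% FCS were RPMI-1640 (DU145, HCT116, K562, PC3), IMDM (MelJuSo) and DMEM (U87).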

The test system of data set [4] is MEL-JUSO. In words: Cytotoxicity in human MEL-JUSO cells assessed as reduction in cell viability incubated for 2 hrs by Cell-titer-blue assay. In kind it is functional, cell-based. A digest of the protocol: (§1)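 The drugs were then removed and the cells grown a further 72 h before a CellTiter-Blue viability read. Survival was normalized to the untreated control and background-corrected, with mean ± SD from three experiments. Culture was at 37 °C in 5% CO2.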

A further data set concerns HCT-116. In words: Cytotoxicity in human HCT-116 cells assessed as reduction in cell viability incubated for 2 hrs by Cell-titer-blue assay. Format: functional, cell-based. As to conditions: HCT-116, 2 h. In a few lines: as §1
A further data set relates to PC-3. The experiment in a line: Cytotoxicity in human PC-3 cells assessed as reduction in cell viability incubated for 2 hrs by Cell-titer-blue assay. In kind it is functional, cell-based. As to conditions: PC-3, 2 h. A digest of the protocol: as §1
For a further data set, the system named is DU-145. The experiment in a line: Cytotoxicity in human DU-145 cells assessed as reduction in cell viability incubated for 2 hrs by Cell-titer-blue assay. To be noted: DU-145, 2 h. In kind it is functional, cell-based. In a few lines: as §1
A further data set concerns U-87 MG. In words: Cytotoxicity in human U87 cells assessed as reduction in cell viability incubated for 2 hrs by Cell-titer-blue assay. Format: functional, cell-based, U-87MG ATCC. A digest of the protocol: as §1
The nature of data set [5]: Drug uptake in human K562 cells at 1 uM by flow cytometry relative to doxorubicin. As to conditions: k562, 1 µM. Format: ADME, cell-based. In a few lines: (§2)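 K562 cells in RPMI-1640 with 8% FCS were exposed to 1 μM drug for 2 h. They were then washed, collected and fixed with paraformaldehyde. The intrinsic anthracycline fluorescence was read by flow cytometry with a 561 nm laser and a 610/20 nm detector.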
Background: A flow cytometer gives signals particle by particle.

The target in data set [6] is DNA topoisomerase 2-alpha (Homo sapiens) (UniProt P11388). The experiment in a line: Induction of relocalization of GFP-tagged Topo2a (unknown origin) expressed in human MEL-JUSO cells at 10 uM incubated for 15 mins. Format: cell-based. A digest of the protocol: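 MelJuSo cells were transiently transfected with a TopoIIα-GFP construct and imaged live by confocal microscopy. Relocalization of TopoIIα was expressed as a fractional distance.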

Data set [7] in a line: Drug uptake in human K562 cells at 1 uM by flow cytometry relative to aclarubicin. Format: ADME, cell-based. To be noted: k562, 1 µM. A digest of the protocol:
as §2

Sequence of DNA topoisomerase 2-alpha (Homo sapiens) (P11388 whole entry): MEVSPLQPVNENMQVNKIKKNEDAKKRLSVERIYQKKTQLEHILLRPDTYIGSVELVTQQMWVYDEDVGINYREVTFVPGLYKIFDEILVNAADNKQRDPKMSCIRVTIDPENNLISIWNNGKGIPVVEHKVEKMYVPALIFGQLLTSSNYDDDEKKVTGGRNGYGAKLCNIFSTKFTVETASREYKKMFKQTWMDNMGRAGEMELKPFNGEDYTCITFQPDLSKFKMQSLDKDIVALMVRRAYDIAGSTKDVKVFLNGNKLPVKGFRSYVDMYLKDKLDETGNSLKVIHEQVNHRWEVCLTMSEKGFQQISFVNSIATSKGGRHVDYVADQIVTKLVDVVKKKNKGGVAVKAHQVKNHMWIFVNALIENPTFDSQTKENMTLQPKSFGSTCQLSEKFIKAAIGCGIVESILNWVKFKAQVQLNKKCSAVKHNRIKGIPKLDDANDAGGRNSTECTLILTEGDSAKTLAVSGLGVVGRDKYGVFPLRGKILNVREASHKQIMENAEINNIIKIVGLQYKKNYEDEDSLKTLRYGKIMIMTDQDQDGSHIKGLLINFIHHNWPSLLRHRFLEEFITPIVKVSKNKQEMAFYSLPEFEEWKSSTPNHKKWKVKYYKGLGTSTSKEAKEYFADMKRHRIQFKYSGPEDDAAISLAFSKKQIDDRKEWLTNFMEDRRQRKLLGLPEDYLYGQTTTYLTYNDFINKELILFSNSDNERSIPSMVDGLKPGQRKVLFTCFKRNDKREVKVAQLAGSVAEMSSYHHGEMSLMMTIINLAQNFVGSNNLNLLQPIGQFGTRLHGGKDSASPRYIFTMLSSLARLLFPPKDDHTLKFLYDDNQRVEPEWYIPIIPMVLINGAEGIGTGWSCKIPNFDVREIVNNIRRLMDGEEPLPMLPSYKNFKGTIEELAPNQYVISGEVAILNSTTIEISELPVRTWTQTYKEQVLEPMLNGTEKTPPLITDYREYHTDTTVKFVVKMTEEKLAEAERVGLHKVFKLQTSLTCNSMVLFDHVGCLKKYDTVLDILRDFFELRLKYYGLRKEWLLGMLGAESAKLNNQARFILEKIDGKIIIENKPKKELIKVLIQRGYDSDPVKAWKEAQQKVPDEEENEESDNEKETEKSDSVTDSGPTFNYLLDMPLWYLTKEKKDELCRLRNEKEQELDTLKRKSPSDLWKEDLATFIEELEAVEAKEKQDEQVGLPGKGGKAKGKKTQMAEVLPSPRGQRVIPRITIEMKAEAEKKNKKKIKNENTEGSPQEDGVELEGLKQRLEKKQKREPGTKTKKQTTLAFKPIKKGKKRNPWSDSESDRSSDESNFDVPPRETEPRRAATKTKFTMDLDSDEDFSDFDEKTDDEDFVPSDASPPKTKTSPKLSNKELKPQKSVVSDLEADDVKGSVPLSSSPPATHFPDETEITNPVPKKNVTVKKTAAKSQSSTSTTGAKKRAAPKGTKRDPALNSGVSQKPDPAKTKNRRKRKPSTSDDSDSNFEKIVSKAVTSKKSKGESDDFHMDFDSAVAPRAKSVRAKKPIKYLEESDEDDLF

With `COc1cccc2c1C(=O)c1c(O)c3c(c(O)c1C2=O)C[C@@](O)(C(=O)CO)C[C@@H]3O[C@H]1C[C@H](N(C)C)[C@H](O[C@H]2C[C@H](O)[C@H](O)[C@H](C)O2)[C@H](C)O1`, the result with DNA [1] and in the data set with DNA [2] was inactive. Moreover, the result (in the data set with MEL-JUSO [3]; in [6] (filed as modulator)) was Active. Further, the IC50 in the data set with K562 turned out to be 2410 nM; in the data set with MEL-JUSO [4], 1570 nM; with HCT-116 it was 1370 nM; in the data set with PC-3 it was 3200 nM; in the data set on DU-145, 3200 nM; in the data set with U-87 MG it was 603 nM. The Drug uptake entry in data set [5] was “Not Active”.
Consider `CC[C@@]1(O)C[C@H](O[C@H]2C[C@H](N)[C@H](O)[C@H](C)O2)c2c(cc3c(c2O)C(=O)c2c(O)cccc2C3=O)[C@H]1C(=O)OC`, for which the result with DNA [1], in the data set with DNA [2] and in the data set on MEL-JUSO [3] was inactive. Further, the Drug uptake entry in data set [7] is reported as “Not Active”. In addition, in [6] (filed as modulator), the result was Active.
With `COc1cccc2c1C(=O)c1c(O)c3c(c(O)c1C2=O)C[C@@](O)(C(=O)CO)C[C@@H]3O[C@H]1C[C@H](N)[C@H](O[C@H]2C[C@H](O)[C@H](O[C@H]3CCC(=O)[C@H](C)O3)[C@H](C)O2)[C@H](C)O1`, the outcome (in the data set with DNA [1]; with DNA [2]; in data set [6] (filed as modulator)) was Active. In the data set on MEL-JUSO [3], the result was inactive. Further, the IC50 with K562 worked out at 1400 nM; in the data set on MEL-JUSO [4], 1810 nM; in the data set on HCT-116 it was 1860 nM; with PC-3, 1540 nM; with DU-145, 1360 nM; in the data set on U-87 MG, 2210 nM. Further, in data set [5], the Drug uptake entry is given as “Not Active”.
In the case of `COc1cccc2c1C(=O)c1c(O)c3c(c(O)c1C2=O)C[C@@](O)(C(=O)CO)C[C@@H]3O[C@H]1C[C@H](N)[C@H](O)[C@H](C)O1` [DOXORUBICIN], the result (in the data set on DNA [1]; in the data set on DNA [2]; in the data set with MEL-JUSO [3]; in data set [6] (filed as modulator)) was Active. For the same molecule, the IC50 in the data set with K562 is 361 nM; with MEL-JUSO [4], 237 nM; with HCT-116, 579 nM; in the data set with PC-3, 1140 nM; in the data set on DU-145, 534 nM; with U-87 MG, 381 nM.
On to `CC[C@@]1(O)C[C@H](O[C@H]2C[C@H](N)[C@H](O[C@H]3C[C@H](O)[C@H](O[C@H]4CCC(=O)[C@H](C)O4)[C@H](C)O3)[C@H](C)O2)c2c(cc3c(c2O)C(=O)c2c(O)cccc2C3=O)[C@H]1C(=O)OC`, for which the result in the data set on DNA [1], in the data set with DNA [2] and in the data set on MEL-JUSO [3] was inactive. The IC50 in the data set with K562 came to 3040 nM. In addition, the Drug uptake entry in data set [7] is listed as “Active”. Further, the result in [6] (filed as modulator) was Active.
In the case of `CC[C@@]1(O)C[C@H](O[C@H]2C[C@H](N(C)C)[C@H](O[C@H]3C[C@H](O)[C@H](O)[C@H](C)O3)[C@H](C)O2)c2c(cc3c(c2O)C(=O)c2c(O)cccc2C3=O)[C@H]1C(=O)OC`, the result in the data set on DNA [1] and in the data set with DNA [2] was inactive. Besides, the result (in the data set with MEL-JUSO [3]; in data set [6] (filed as modulator)) was Active. Besides, the concentration for half-maximal inhibition (IC50) in the data set on K562 amounted to 211 nM; with MEL-JUSO [4], 423 nM; in the data set with HCT-116 it was 261 nM; in the data set on PC-3, 383 nM; with DU-145 it was 509 nM; with U-87 MG, 448 nM. Further, the Drug uptake entry in data set [7] is “Active”.
In the case of `CC[C@@]1(O)C[C@H](O[C@H]2C[C@H](N(C)C)[C@H](O[C@H]3C[C@H](O)[C@H](O[C@H]4CCC(=O)[C@H](C)O4)[C@H](C)O3)[C@H](C)O2)c2c(cc3c(c2O)C(=O)c2c(O)cccc2C3=O)[C@H]1C(=O)OC` [ACLARUBICIN], the result in the data set on DNA [1] and in the data set on DNA [2] was inactive. Further, the outcome (in the data set on MEL-JUSO [3]; in data set [6] (filed as modulator)) was Active. Besides, the IC50 was found to be 76 nM with K562; 48 nM with MEL-JUSO [4]; 40 nM with HCT-116; 101 nM in the data set on PC-3; 129 nM in the data set on DU-145; 137 nM in the data set on U-87 MG.
For `COc1cccc2c1C(=O)c1c(O)c3c(c(O)c1C2=O)C[C@@](O)(C(=O)CO)C[C@@H]3O[C@H]1C[C@H](N)[C@H](O[C@H]2C[C@H](O)[C@H](O)[C@H](C)O2)[C@H](C)O1`, the outcome (with DNA [1]; in the data set with DNA [2]; in the data set on MEL-JUSO [3]; in data set [6]) was inactive. In addition, the Drug uptake entry in [5] is “Not Active”.
`COc1cccc2c1C(=O)c1c(O)c3c(c(O)c1C2=O)C[C@@](O)(C(=O)CO)C[C@@H]3O[C@H]1C[C@H](N(C)C)[C@H](O[C@H]2C[C@H](O)[C@H](O[C@H]3CCC(=O)[C@H](C)O3)[C@H](C)O2)[C@H](C)O1`: the result in the data set with DNA [1] and in the data set on DNA [2] was inactive. The result (in the data set on MEL-JUSO [3]; in [6] (filed as modulator)) was Active. Further, the 50% inhibitory concentration (IC50) turned out to be 26 nM with K562; 7 nM in the data set on MEL-JUSO [4]; 8 nM in the data set with HCT-116; 34 nM with PC-3; 17 nM in the data set with DU-145; 33 nM with U-87 MG. The “fold change (FC)” value in data set [5] is recorded as 4.
